# Source: ChEMBL document CHEMBL3603811, “Design, chemical synthesis and biological evaluation of 3-spiromorpholinone/3-spirocarbamate androsterone derivatives as inhibitors of 17β-hydroxysteroid dehydrogenase type 3” (Bioorg Med Chem, 2015)
# Experiments:
# [1] = target: T1, 17-beta-hydroxysteroid dehydrogenase type 3 (Rattus norvegicus) (UniProt O54939); experiment: Inhibition of 17beta-HSD3 in rat testes microsomes using [14C]-4-androstene-3,17-dione as substrate measured based on 4% of initial enzyme transformation at 10 uM after 2 hrs; conditions: Testis
# T1 sequence (whole entry): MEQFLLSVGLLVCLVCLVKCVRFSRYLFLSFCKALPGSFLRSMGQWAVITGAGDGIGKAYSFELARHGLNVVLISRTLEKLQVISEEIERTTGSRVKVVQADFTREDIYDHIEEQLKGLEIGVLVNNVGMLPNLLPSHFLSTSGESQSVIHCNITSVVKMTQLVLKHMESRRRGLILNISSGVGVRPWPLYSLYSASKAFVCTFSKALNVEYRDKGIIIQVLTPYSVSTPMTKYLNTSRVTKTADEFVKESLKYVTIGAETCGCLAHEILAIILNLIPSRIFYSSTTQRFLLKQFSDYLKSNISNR
# In short: (§1)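 Rat testis microsomes: homogenate in phosphate/sucrose/EDTA buffer pH 7.5 with protease inhibitors, spun 12,500g, then pellet from 100,000g, at 4 °C. Reaction 2 h at 37 °C in 50 mM sodium phosphate pH 7.4, 20% glycerol, 1 mM EDTA, with NADPH and [14C]-Δ4-dione (50 nM). Inhibitor in DMSO. [14C]-T and substrate identified against reference steroids and quantified. Percent transformation and percent inhibition calculated.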
# [2] = target: T1, 17-beta-hydroxysteroid dehydrogenase type 3 (Rattus norvegicus); experiment: Inhibition of 17beta-HSD3 in rat testes microsomes using [14C]-4-androstene-3,17-dione as substrate measured based on 4% of initial enzyme transformation at 1 uM after 2 hrs; conditions: Testis; in short: as §1
# LAPC4 [3] = experiment: Androgenic activity in human LAPC4 cells expressing androgen receptor assessed as induction of cell proliferation at 1 uM after 3 days by MTS assay relative to control; format: functional
# In short: (§2)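 LAPC-4 (AR+) cells in RPMI-1640 with 5% dextran-coated charcoal-treated FBS to remove hormones. Triplicate cultures of 10,000 cells preincubated 24 h at 37 °C, 5% CO2. Compounds from 10^-2 M DMSO stock, diluted in medium, added for 3 days (final DMSO 0.05%; vehicle controls). Growth read by MTS. Androgenicity = % proliferation minus basal set at 100%.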
# LAPC4 [4] = experiment: Androgenic activity in human LAPC4 cells expressing androgen receptor assessed as induction of cell proliferation at 0.1 uM after 3 days by MTS assay relative to control; format: functional; in short: as §2
# [5] = target: T1, 17-beta-hydroxysteroid dehydrogenase type 3 (Rattus norvegicus); experiment: Inhibition of 17beta-HSD3 in rat testes microsomes using [14C]-4-androstene-3,17-dione as substrate measured based on 18% of initial enzyme transformation at 0.1 uM after 2 hrs; conditions: Testis; in short: as §1
# [6] = target: T1, 17-beta-hydroxysteroid dehydrogenase type 3 (Rattus norvegicus); experiment: Inhibition of 17beta-HSD3 in rat testes microsomes using [14C]-4-androstene-3,17-dione as substrate measured based on 18% of initial enzyme transformation at 0.01 uM after 2 hrs; conditions: Testis; in short: as §1
# [7] = target: T1, 17-beta-hydroxysteroid dehydrogenase type 3 (Rattus norvegicus); experiment: Inhibition of 17beta-HSD3 in rat testes microsomes using [14C]-4-androstene-3,17-dione as substrate measured based on 18% of initial enzyme transformation at 1 uM after 2 hrs; conditions: Testis; in short: as §1
Compound,inhibition [1] [%],inhibition [2] [%],Activity (LAPC4 [3]) [%],Activity (LAPC4 [4]) [%],inhibition [5] [%],inhibition [6] [%],inhibition [7] [%]
C[C@]12CC[C@@]3(C[C@@H]1CC[C@@H]1[C@@H]2CC[C@]2(C)C(=O)CC[C@@H]12)CN(Cc1ccccc1)[C@@H](Cc1ccccc1)C(=O)O3,83.6,81,53.7,6.1,,,
C[C@]12CC[C@]3(CNCC(=O)O3)C[C@@H]1CC[C@@H]1[C@@H]2CC[C@]2(C)C(=O)CC[C@@H]12,82,44.7,32,9.7,0,,
C[C@]12CC[C@@]3(C[C@@H]1CC[C@@H]1[C@@H]2CC[C@]2(C)C(=O)CC[C@@H]12)CN(Cc1ccc2ccccc2c1)CC(=O)O3,,,16.5,22.3,88.3,0,93.2
COC(=O)[C@H](CC(C)C)N1C[C@]2(CC[C@@]3(C)[C@@H](CC[C@@H]4[C@@H]3CC[C@]3(C)C(=O)CC[C@@H]43)C2)OC1=O,88.4,82.3,8.4,0,57.6,,93.6
CC(C)C[C@H]1NC[C@]2(CC[C@@]3(C)[C@@H](CC[C@@H]4[C@@H]3CC[C@]3(C)C(=O)CC[C@@H]43)C2)OC1=O,77.7,50.2,23.6,7.9,17.9,,
C[C@]12CC[C@@]3(C[C@@H]1CC[C@@H]1[C@@H]2CC[C@]2(C)C(=O)CC[C@@H]12)CN(Cc1ccccc1)[C@H](Cc1ccccc1)C(=O)O3,,61.7,50.1,9.9,,,
COC(=O)[C@H](Cc1ccccc1)N1C[C@]2(CC[C@@]3(C)[C@@H](CC[C@@H]4[C@@H]3CC[C@]3(C)C(=O)CC[C@@H]43)C2)OC1=O,87.7,72.1,0,0,48.3,,
C[C@]12CC[C@]3(CN[C@H](Cc4ccccc4)C(=O)O3)C[C@@H]1CC[C@@H]1[C@@H]2CC[C@]2(C)C(=O)CC[C@@H]12,70.6,,15.3,0,,,
C[C@]12CC[C@@]3(C[C@@H]1CC[C@@H]1[C@@H]2CC[C@]2(C)C(=O)CC[C@@H]12)CN(Cc1ccc(I)cc1)CC(=O)O3,,,15.9,0.9,79,12.2,95.3
COC(=O)CN1C[C@]2(CC[C@@]3(C)[C@@H](CC[C@@H]4[C@@H]3CC[C@]3(C)C(=O)CC[C@@H]43)C2)OC1=O,80.8,54.6,33.8,11,9,,
COC(=O)[C@@H](CC(C)C)N1C[C@]2(CC[C@@]3(C)[C@@H](CC[C@@H]4[C@@H]3CC[C@]3(C)C(=O)CC[C@@H]43)C2)OC1=O,67.8,76.9,21.9,1.5,55.4,,73.6
C[C@]12CC[C@@]3(C[C@@H]1CC[C@@H]1[C@@H]2CC[C@]2(C)C(=O)CC[C@@H]12)CN(CC(CN1CCOCC1)OC(=O)C1CCCCC1)C(=O)O3 (stereo not given in full),97.2,93.9,9.4,4.8,51.5,,93.1
C[C@]12CC[C@]3(CN[C@@H](Cc4ccccc4)C(=O)O3)C[C@@H]1CC[C@@H]1[C@@H]2CC[C@]2(C)C(=O)CC[C@@H]12,88.2,75,36.5,3.9,,,
C[C@]12CC[C@@]3(C[C@@H]1CC[C@@H]1[C@@H]2CC[C@]2(C)C(=O)CC[C@@H]12)CN(Cc1ccc(C(F)(F)F)cc1C(F)(F)F)CC(=O)O3,,,27,0,64.1,18.3,89.6
C[C@]12CC[C@@]3(C[C@@H]1CC[C@@H]1[C@@H]2CC[C@]2(C)C(=O)CC[C@@H]12)CN(Cc1cccc2ccccc12)CC(=O)O3,,,9.3,3.8,79.1,12.8,94.5
C#CCN1CC(=O)O[C@@]2(CC[C@@]3(C)[C@@H](CC[C@@H]4[C@@H]3CC[C@]3(C)C(=O)CC[C@@H]43)C2)C1,,,25.5,20.1,34.1,0.1,80.7
C=CCN1CC(=O)O[C@@]2(CC[C@@]3(C)[C@@H](CC[C@@H]4[C@@H]3CC[C@]3(C)C(=O)CC[C@@H]43)C2)C1,,,11.3,31,48.6,8.4,89
CC(C)C[C@@H]1C(=O)O[C@@]2(CC[C@@]3(C)[C@@H](CC[C@@H]4[C@@H]3CC[C@]3(C)C(=O)CC[C@@H]43)C2)CN1Cc1ccccc1,82.3,56.5,47.7,6.2,45.9,,
C[C@]12CC[C@@]3(C[C@@H]1CC[C@@H]1[C@@H]2CC[C@]2(C)C(=O)CC[C@@H]12)CN(Cc1ccc(-c2cccc(C(F)(F)F)c2)cc1)CC(=O)O3,,,14.3,13.5,84.8,26.1,84.9
CC(C)C[C@@H]1NC[C@]2(CC[C@@]3(C)[C@@H](CC[C@@H]4[C@@H]3CC[C@]3(C)C(=O)CC[C@@H]43)C2)OC1=O,83.8,69.3,11.1,14.5,39.4,,84.9
C[C@]12CC[C@@]3(C[C@@H]1CC[C@@H]1[C@@H]2CC[C@]2(C)C(=O)CC[C@@H]12)CN(Cc1cc(C(F)(F)F)cc(C(F)(F)F)c1)CC(=O)O3,,,5.9,12,61.6,15.1,94.4
COC(=O)[C@@H](Cc1ccccc1)N1C[C@]2(CC[C@@]3(C)[C@@H](CC[C@@H]4[C@@H]3CC[C@]3(C)C(=O)CC[C@@H]43)C2)OC1=O,80.8,74.3,29.2,0,56.1,,
O=C1OC2(CCCCC2)CN(Cc2cn(Cc3ccccc3)nn2)[C@H]1Cc1ccccc1,,,12.4,2.5,9.4,0,13.3
C[C@]12CC[C@@]3(C[C@@H]1CC[C@@H]1[C@@H]2CC[C@]2(C)C(=O)CC[C@@H]12)CN(Cc1ccccc1C(F)(F)F)CC(=O)O3,,,36.9,0.5,77.9,24.4,83
C[C@]12CCC(=O)C[C@@H]1CC[C@@H]1[C@@H]2CC[C@]2(C)[C@@H](O)CC[C@@H]12 [STANOLONE],,,51.5,28.8,,,
C[C@]12CC[C@@]3(C[C@@H]1CC[C@@H]1[C@@H]2CC[C@]2(C)C(=O)CC[C@@H]12)CN(Cc1cn(Cc2ccccc2)nn1)CC(=O)O3,,,17.7,10,42.2,5.1,85.3
C[C@]12CC[C@@]3(C[C@@H]1CC[C@@H]1[C@@H]2CC[C@]2(C)C(=O)CC[C@@H]12)CN(Cc1cccc(C(F)(F)F)c1)CC(=O)O3,,,27,0,54.1,17.7,94.2
C#CCN1CC2(CCCCC2)OC(=O)[C@@H]1Cc1ccccc1,,,0,11.1,0,0,0
